Results: ChEMBL document CHEMBL1134346, “Labeling and evaluation of N-[11C]methylated quinoline-2-carboxamides as potential radioligands for visualization of peripheral benzodiazepine receptors” (J Med Chem, 2001)

species on record: Rattus norvegicus; experiment: Tissue (spleen) distribution in Albino male CD rats after 5 minutes expressed as percent of injected dose per gram of organ.; assay type: ADME, organism-based; conditions: in vivo
Procedure, shortened: (§1)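 Male albino CD rats (225-250 g) received the 11C-labelled radioligand in saline by tail-vein injection. Three rats per time point were decapitated under light ether anaesthesia at 5, 15, 30, 60 or 90 min. Blood was collected heparinized and plasma separated by centrifugation. The pituitary was dissected from the brain. Lung, liver (three-lobe pieces) and right deltoid muscle were sampled, washed in cold saline, gamma-counted and weighed. Results are %I.D./g.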

| I.D./g | Compound |
| --- | --- |
| 0.34% | CCC(C)N(C)C(=O)c1nc2ccccc2c(-c2ccccc2F)c1C (stereo not given) |

species on record: Rattus norvegicus; experiment: Tissue (spleen) distribution in Albino male CD rats after 60 minutes expressed as percent of injected dose per gram of organ.; assay type: ADME, organism-based; conditions: in vivo, 1 h

| I.D./g | Compound |
| --- | --- |
| 0.65% | CCC(C)N(C)C(=O)c1nc2ccccc2c(-c2ccccc2F)c1C (stereo not given) |

species on record: Rattus norvegicus; experiment: Tissue (testicle) distribution in Albino male CD rats after 15 minutes expressed as percent of injected dose per gram of organ.; assay type: ADME, organism-based; conditions: in vivo, 0.25 h; procedure, shortened: as §1

| I.D./g | Compound |
| --- | --- |
| 0.09% | CCC(C)N(C)C(=O)c1nc2ccccc2c(-c2ccccc2F)c1C (stereo not given) |

species on record: Rattus norvegicus; experiment: Tissue (liver) distribution in Albino male CD rats after 15 minutes expressed as percent of injected dose per gram of organ.; assay type: ADME, organism-based; conditions: in vivo, 0.25 h
Procedure, shortened: (§2)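 Radioligand given in saline into tail vein of male albino CD rats (225-250 g); 100-200 µCi per animal, 1-2 Ci/µmol at injection depending on radioligand. Three rats per time point were decapitated under light ether anaesthesia. Blood, plasma, brain regions and washed organs were weighed and gamma-counted. Uptake is %I.D./g tissue, mean ± SD.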

| I.D./g | Compound |
| --- | --- |
| 0.69% | CCC(C)N(C)C(=O)c1nc2ccccc2c(-c2ccccc2F)c1C (stereo not given) |

species on record: Rattus norvegicus; experiment: Tissue (liver) distribution in Albino male CD rats after 30 minutes expressed as percent of injected dose per gram of organ.; assay type: ADME, organism-based; conditions: in vivo, 0.5 h; procedure, shortened: as §1

| I.D./g | Compound |
| --- | --- |
| 0.55% | CCC(C)N(C)C(=O)c1nc2ccccc2c(-c2ccccc2F)c1C (stereo not given) |

species on record: Rattus norvegicus; experiment: Tissue (liver) distribution in Albino male CD rats after 5 minutes expressed as percent of injected dose per gram of organ.; assay type: ADME, organism-based; conditions: in vivo; procedure, shortened: as §1

| I.D./g | Compound |
| --- | --- |
| 0.41% | CCC(C)N(C)C(=O)c1nc2ccccc2c(-c2ccccc2F)c1C (stereo not given) |

species on record: Rattus norvegicus; experiment: Tissue (liver) distribution in Albino male CD rats after 90 minutes expressed as percent of injected dose per gram of organ.; assay type: ADME, organism-based; conditions: in vivo, 1.5 h; procedure, shortened: as §1

| I.D./g | Compound |
| --- | --- |
| 0.39% | CCC(C)N(C)C(=O)c1nc2ccccc2c(-c2ccccc2F)c1C (stereo not given) |

target: Translocator protein (Rattus norvegicus) (UniProt P16257); experiment: Tissue (lung) concentration of radioactivity at 30 min post-injection into Albino male CD rats after pretreatment with cold PK 11195.; assay type: functional; conditions: not given
Sequence (P16257 whole entry, looked up): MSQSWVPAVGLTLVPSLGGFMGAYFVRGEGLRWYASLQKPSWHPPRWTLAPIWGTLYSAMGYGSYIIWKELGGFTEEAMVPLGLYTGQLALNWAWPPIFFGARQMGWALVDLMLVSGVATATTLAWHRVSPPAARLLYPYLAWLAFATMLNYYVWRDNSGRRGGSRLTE
Procedure, shortened: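 Blocking study in male albino CD rats, five per group. Immediately before the 11C radioligand (in saline, i.v. tail vein), rats received 30 µL tail-vein PK 11195 (5 mg/kg; 1.4-1.6 mg) in DMSO:EtOH 1:1, or vehicle. Rats were decapitated at 30 min. Tissues were dissected, washed, gamma-counted and weighed as in the biodistribution study. Results are %I.D./g.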

| I.D./g | Compound |
| --- | --- |
| < 0.12% | CCC(C)N(C)C(=O)c1nc2ccccc2c(-c2ccccc2F)c1C (stereo not given) |

species on record: Rattus norvegicus; experiment: Tissue (lung) distribution in Albino male CD rats after 5 minutes expressed as percent of injected dose per gram of organ.; assay type: ADME, organism-based; conditions: in vivo; procedure, shortened: as §1

| I.D./g | Compound |
| --- | --- |
| 2.37% | CCC(C)N(C)C(=O)c1nc2ccccc2c(-c2ccccc2F)c1C (stereo not given) |

species on record: Rattus norvegicus; experiment: Tissue (blood) distribution in Albino male CD rats after 30 minutes expressed as percent of injected dose per gram of organ.; assay type: ADME, organism-based; conditions: in vivo, 0.5 h; procedure, shortened: as §2

| I.D./g | Compound |
| --- | --- |
| 0.11% | CCC(C)N(C)C(=O)c1nc2ccccc2c(-c2ccccc2F)c1C (stereo not given) |

species on record: Rattus norvegicus; experiment: Tissue (blood) distribution in Albino male CD rats after 5 minutes expressed as percent of injected dose per gram of organ.; assay type: ADME, organism-based; conditions: in vivo; procedure, shortened: as §2

| I.D./g | Compound |
| --- | --- |
| 0.11% | CCC(C)N(C)C(=O)c1nc2ccccc2c(-c2ccccc2F)c1C (stereo not given) |

species on record: Rattus norvegicus; experiment: Tissue (adrenal gland) concentration of radioactivity at 30 min post-injection into Albino male CD rats with vehicle.; assay type: ADME, organism-based; conditions: in vivo, 0.5 h
Procedure, shortened: (§3)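 Separate groups of five rats received tail-vein PK 11195 (1.4-1.6 mg; 5 mg/kg) in 30 µL DMSO:EtOH 1:1, or vehicle alone, immediately before iv radioligand (90-170 µCi in saline, 0.9-1 Ci/µmol). Rats were decapitated at 30 min and tissues gamma-counted; values are %I.D./g.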

| I.D./g | Compound |
| --- | --- |
| 1.79% | CCC(C)N(C)C(=O)c1nc2ccccc2c(-c2ccccc2F)c1C (stereo not given) |

species on record: Rattus norvegicus; experiment: Tissue (adrenal gland) distribution in Albino male CD rats after 60 minutes expressed as percent of injected dose per gram of organ.; assay type: ADME, organism-based; conditions: in vivo, 1 h; procedure, shortened: as §2

| I.D./g | Compound |
| --- | --- |
| 2.85% | CCC(C)N(C)C(=O)c1nc2ccccc2c(-c2ccccc2F)c1C (stereo not given) |

species on record: Rattus norvegicus; experiment: Tissue (adrenal gland) distribution in Albino male CD rats after 90 minutes expressed as percent of injected dose per gram of organ.; assay type: ADME, organism-based; conditions: in vivo, 1.5 h; procedure, shortened: as §2

| I.D./g | Compound |
| --- | --- |
| 2.22% | CCC(C)N(C)C(=O)c1nc2ccccc2c(-c2ccccc2F)c1C (stereo not given) |

species on record: Rattus norvegicus; experiment: Tissue (spleen) distribution in Albino male CD rats after 30 minutes expressed as percent of injected dose per gram of organ.; assay type: ADME, organism-based; conditions: in vivo, 0.5 h; procedure, shortened: as §1

| I.D./g | Compound |
| --- | --- |
| 0.77% | CCC(C)N(C)C(=O)c1nc2ccccc2c(-c2ccccc2F)c1C (stereo not given) |

species on record: Rattus norvegicus; experiment: Tissue (muscle) distribution in Albino male CD rats after 5 minutes expressed as percent of injected dose per gram of organ.; assay type: ADME, organism-based; conditions: in vivo; procedure, shortened: as §1

| I.D./g | Compound |
| --- | --- |
| 0.06% | CCC(C)N(C)C(=O)c1nc2ccccc2c(-c2ccccc2F)c1C (stereo not given) |

species on record: Rattus norvegicus; experiment: Tissue (cortex) concentration of radioactivity at 30 min post-injection into Albino male CD rats with vehicle.; assay type: ADME, organism-based; conditions: in vivo, 0.5 h; procedure, shortened: as §3

| I.D./g | Compound |
| --- | --- |
| 0.05% | CCC(C)N(C)C(=O)c1nc2ccccc2c(-c2ccccc2F)c1C (stereo not given) |

species on record: Rattus norvegicus; experiment: Tissue (cortex) distribution in Albino male CD rats after 15 minutes expressed as percent of injected dose per gram of organ.; assay type: ADME, organism-based; conditions: in vivo, 0.25 h; procedure, shortened: as §2

| I.D./g | Compound |
| --- | --- |
| 0.11% | CCC(C)N(C)C(=O)c1nc2ccccc2c(-c2ccccc2F)c1C (stereo not given) |

species on record: Rattus norvegicus; experiment: Tissue (cortex) distribution in Albino male CD rats after 30 minutes expressed as percent of injected dose per gram of organ.; assay type: ADME, organism-based; conditions: in vivo, 0.5 h; procedure, shortened: as §2

| I.D./g | Compound |
| --- | --- |
| 0.1% | CCC(C)N(C)C(=O)c1nc2ccccc2c(-c2ccccc2F)c1C (stereo not given) |

species on record: Rattus norvegicus; experiment: Tissue (cortex) distribution in Albino male CD rats after 5 minutes expressed as percent of injected dose per gram of organ.; assay type: ADME, organism-based; conditions: in vivo; procedure, shortened: as §2

| I.D./g | Compound |
| --- | --- |
| 0.1% | CCC(C)N(C)C(=O)c1nc2ccccc2c(-c2ccccc2F)c1C (stereo not given) |
